Data from ChEMBL document CHEMBL4622986, “Synthesis and Anti-HCV Activity of Sugar-Modified Guanosine Analogues: Discovery of AL-611 as an HCV NS5B Polymerase Inhibitor for the Treatment of Chronic Hepatitis C” (J Med Chem, 2020).

Tests used:
[1] = Prodrug activation in human hepatocytes assessed as time at which [[(2S,3S,4R,5R)-5-(2-amino-6-oxo-1H-purin-9-yl)-2,4-difluoro-3-hydroxy-4-methyl-tetrahydrofuran-2-yl]methoxy-hydroxy-phosphoryl]phosphono hydrogen phosphate metabolite formation reached steady state at 10 uM incubated for 2 to 72 hrs by LC-MS/MS analysis; type: ADME, cell-based, Hepatocyte
Summary of the method: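 Primary human hepatocytes acclimated overnight at 37 °C, 5% CO2, then continuously incubated with 10 μM compound and sampled over 2-72 h. Cells washed with cold saline and lysed in 70/30 methanol/water. Intracellular NTP quantified by negative-ion LC-MS/MS against standards spiked into untreated hepatocyte lysate.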

[2] = Prodrug activation in human hepatocytes assessed as [[(2S,3S,4R,5R)-5-(2-amino-6-oxo-1H-purin-9-yl)-2,4-difluoro-3-hydroxy-4-methyl-tetrahydrofuran-2-yl]methoxy-hydroxy-phosphoryl]phosphono hydrogen phosphate metabolite formation after 24 to 48 hrs by LC-MS/MS analysis; type: ADME, cell-based, Hepatocyte
[3] = Prodrug activation in human hepatocytes assessed as nucleoside monophosphate metabolite formation per million cells incubated for 24 hrs; type: ADME, cell-based, Hepatocyte
Summary of the method: (§1)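 Primary human hepatocytes (1.5-2 million cells/well) acclimated overnight at 37 °C, 5% CO2, then incubated 24 h with 50 μM extracellular compound. Cells washed with cold 0.9% NaCl and lysed in 70/30 methanol/water. Extract dried and reconstituted, then analysed by LC-MS/MS with an internal standard; reported as pmol per million cells.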

[4] = Cytotoxicity against human HuH7 cells incubated for 8 days by cellTiter-Glo assay; type: cell-based, Huh-7
Summary of the method: (§2)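 Cells (1×10^5/well) on collagen I-coated wells, first kept 8 days in recommended medium without drug, then exposed to compound for 8 days with refeeding every other day. Viability read by CellTiter-Glo luminescence; CC50 derived by curve fitting.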

[5] = Cytotoxicity against human U937 cells incubated for 8 days by cellTiter-Glo assay; type: cell-based, U-937; summary of the method: as §2
[6] = Prodrug activation in human hepatocytes assessed as half life of [[(2S,3S,4R,5R)-5-(2-amino-6-oxo-1H-purin-9-yl)-2,4-difluoro-3-hydroxy-4-methyl-tetrahydrofuran-2-yl]methoxy-hydroxy-phosphoryl]phosphono hydrogen phosphate metabolite at 50 uM incubated for 24 hrs followed by medium replacement measured after 6 hrs by LC-MS/MS analysis; type: ADME, cell-based, Hepatocyte
Summary of the method: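 Primary human hepatocytes acclimated overnight at 37 °C, 5% CO2, then given 50 μM compound for 24 h. Medium replaced with blank medium and cells sampled at 0, 3, 6, 10, 24 and 48 h. Cells washed with cold saline and lysed in 70/30 methanol/water; NTP measured by LC-MS/MS. Half-life obtained by first-order fit of the terminal phase (n = 3).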

[7] = Cytotoxicity against human MT4 cells incubated for 8 days by cellTiter-Glo assay; type: cell-based; summary of the method: as §2
[8] = Prodrug activation in human hepatocytes assessed as [[(2S,3S,4R,5R)-5-(2-amino-6-oxo-1H-purin-9-yl)-2,4-difluoro-3-hydroxy-4-methyl-tetrahydrofuran-2-yl]methoxy-hydroxy-phosphoryl]phosphono hydrogen phosphate metabolite formation per million cells at 50 uM incubated for 24 hrs by LC-MS/MS analysis; type: ADME, cell-based, Hepatocyte; summary of the method: as §1
[9] = Cytotoxicity against human A549 cells incubated for 8 days by cellTiter-Glo assay; type: cell-based; summary of the method: as §2
Hepatitis C virus = experiment: Antiviral activity against HCV con1 subgenomic replicon infected in human HuH7 cells assessed as reduction in viral RNA level by qRT-PCR analysis; type: functional, organism-based, Hepacivirus hominis; settings: isolate Con1, Huh-7
Summary of the method: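 Huh-7 cells carrying a subgenomic Con1 HCV replicon (neomycin phosphotransferase, kept under 0.25 mg/ml G418) were exposed to serially diluted compound in DMEM with 2% FBS and 0.5% DMSO, without G418, at 37 °C. Total RNA was extracted and HCV RNA copies were measured by multiplex QRT-PCR (Taqman). EC50 was obtained by 4-parameter curve fit.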

[10] = Prodrug activation in Beagle dog assessed as [[(2S,3S,4R,5R)-5-(2-amino-6-oxo-1H-purin-9-yl)-2,4-difluoro-3-hydroxy-4-methyl-tetrahydrofuran-2-yl]methoxy-hydroxy-phosphoryl]phosphono hydrogen phosphate metabolite formation in liver at 9.69 mg/kg, po measured at 4 hrs post dose by LC-MS/MS analysis; type: ADME, organism-based, Canis lupus familiaris; settings: in vivo
Summary of the method: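 Male non-naïve beagle dogs (n=2 per time point), fasted overnight, single oral dose of 9.69 mg/kg (5 mg/kg parent nucleoside equivalent) as a solution in 40% PEG400 in water. Animals anesthetized with pentobarbital before liver collection. Liver NTP measured by negative-ion LC-MS/MS against standards spiked into blank liver homogenate.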

[11] = Prodrug activation in human hepatocytes assessed as [[(2S,3S,4R,5R)-5-(2-amino-6-oxo-1H-purin-9-yl)-2,4-difluoro-3-hydroxy-4-methyl-tetrahydrofuran-2-yl]methoxy-hydroxy-phosphoryl]phosphono hydrogen phosphate metabolite formation at 0.5 to 50 uM incubated for 24 hrs by LC-MS/MS analysis; type: ADME, cell-based, Hepatocyte
Summary of the method: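 Primary human hepatocytes from three donors, acclimated overnight at 37 °C, 5% CO2, incubated 24 h across a range of extracellular compound concentrations. Cells washed with cold saline and lysed in 70/30 methanol/water. Intracellular NTP measured by negative-ion LC-MS/MS against standards spiked into untreated hepatocyte lysate; mean ± standard deviation reported.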

[12] = Cytotoxicity against human HepG2 cells incubated for 8 days by cellTiter-Glo assay; type: cell-based; summary of the method: as §2
[13] = Cytotoxicity against human HeLa cells incubated for 8 days by cellTiter-Glo assay; type: cell-based; summary of the method: as §2
[14] = Selectivity index, ratio of CC50 for human HuH7 cells infected with HCV con1 subgenomic replicon to EC50 for HCV con1 subgenomic replicon; type: toxicity; settings: read-out: Ratio CC50/EC50
Summary of the method: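 Ratio of CC50 (CellTiter-Blue viability after 3 days) to EC50 (HCV RNA by QRT-PCR). Both were measured in Huh-7 Con1 subgenomic replicon cells in DMEM with 2% FBS and 0.5% DMSO at 37 °C.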

[15] = Cytotoxicity against human HuH7 cells infected with HCV con1 subgenomic replicon assessed as reduction in cell viability measured after 3 days by CellTiter-blue cell viability assay; type: cell-based, Huh-7
Summary of the method: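 Run in the replicon-bearing Huh-7 cells under the same settings as the antiviral read (DMEM, 2% FBS, 0.5% DMSO, no G418, 37 °C). After 3 days of treatment, viability was read with CellTiter-Blue and CC50 was derived by curve fitting.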

CCOc1nc(N)nc2c1ncn2[C@@H]1O[C@](F)(COP(=O)(N[C@@H](C)C(=O)OC(C)C)Oc2ccccc2)[C@@H](O)[C@@]1(C)F (stereo partly specified)
Time [1]: 2 to 16 h
Drug metabolism [2]: Metabolite_Notdetected
Drug metabolism [3]: 89 pmol
CC50 at 192 h [4]: > 100 µM
CC50 at 192 h [5]: 10 µM
t1/2 [6]: 11.2 h
CC50 at 192 h [7]: 92 µM
Drug metabolism [8]: 271 pmol
CC50 at 192 h [9]: > 100 µM
EC50 (Hepatitis C virus): 0.014 µM
Drug metabolism [10]: 11.2 µM
Drug metabolism [11]: Metabolite_Detected
CC50 at 192 h [12]: > 100 µM
CC50 at 192 h [13]: > 100 µM
selectivity ratio [14]: > 7000
CC50 at 72 h [15]: > 100 µM
